Experimental data reported in ChEMBL document CHEMBL1136531, “Sphingomyelin analogues as inhibitors of sphingomyelinase” (Bioorg Med Chem Lett, 2003).

These molecules were tested against T1, Sphingomyelin phosphodiesterase 2 (Rattus norvegicus, UniProt Q9ET64) (assay: Inhibitory concentration against the membrane neutral magnesium-dependent Sphingomyelinase (N-SMase) using rat brain microsomes as the enzyme source).
T1 sequence (Q9ET64 whole entry): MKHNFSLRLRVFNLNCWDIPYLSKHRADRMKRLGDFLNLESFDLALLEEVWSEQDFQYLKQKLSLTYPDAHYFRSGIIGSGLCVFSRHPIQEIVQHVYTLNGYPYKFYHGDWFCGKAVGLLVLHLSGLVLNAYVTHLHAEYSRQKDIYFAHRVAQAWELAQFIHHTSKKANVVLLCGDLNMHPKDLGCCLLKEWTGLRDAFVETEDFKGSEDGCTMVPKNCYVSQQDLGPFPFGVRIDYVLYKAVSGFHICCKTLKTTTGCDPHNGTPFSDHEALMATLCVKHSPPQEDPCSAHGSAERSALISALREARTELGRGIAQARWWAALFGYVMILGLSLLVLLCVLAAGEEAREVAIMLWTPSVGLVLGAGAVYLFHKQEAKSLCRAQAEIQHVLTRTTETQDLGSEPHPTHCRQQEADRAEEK
How it was run: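 Rat brain microsomes served as the enzyme source and were incubated 25 min at 37 °C with 0.3mM ¹⁴C-labelled sphingomyelin in 100 mM Tris–HCl (pH 7.5), 20 mM MgCl₂ and 0.25% Triton X-100, across a range of inhibitor concentrations. Released radioactive phosphorylcholine was separated by chloroform/methanol (2/1) extraction and counted by scintillation in the aqueous phase. IC₅₀ was derived from these counts.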

Structure (SMILES) | IC50 [µM]
CCCCCCCCCCCCC/C=C/[C@@H](O)[C@H](COC(=O)NCCN(C)C)NC(=O)C(C)(C)C | 4.1
CCCCCCCCCCCCC/C=C/[C@@H](O)[C@H](COC(=O)NCCC(C)(C)C)NC(=O)C(C)(C)C | 77
CCCCCCCCCCCCC/C=C/[C@@H](O)[C@H](COC(=O)NCc1ccccn1)NC(=O)C(C)(C)C | 5
CCCCCCCCCCCCC/C=C/C(O)C(N)COC(=O)NCc1ccncc1 (single isomer, unassigned) | > 100
CCCCCCCCCCCCC/C=C/[C@@H](O)[C@H](COC(=O)NCCCN(C)C)NC(=O)C(C)(C)C | 4.9
CCCCCCCCCCCCC/C=C/[C@@H](O)[C@H](COC(=O)NCC[N+](C)(C)C)NC(=O)C(C)(C)C | 8.7
CCCCCCCCCCCCC/C=C/[C@@H](O)[C@H](COC(=O)NCCN(C(C)C)C(C)C)NC(=O)C(C)(C)C | 18
CCCCCCCCCCCCC/C=C/[C@@H](O)[C@H](COC(=O)NCCc1ccccn1)NC(=O)C(C)(C)C | 8.4
CCCCCCCCCCCCC/C=C/[C@@H](O)[C@H](COC(=O)NCc1ccncc1)NC(=O)CCCCCCCCCCCCCCCCC | > 100
CCCCCCCCCCCCC/C=C/[C@@H](O)[C@H](COC(=O)NCc1cccnc1)NC(=O)C(C)(C)C | 2.1
CCCCCCCCCCCCC/C=C/[C@@H](O)[C@H](COC(=O)CCCN(C)C)NC(=O)C(C)(C)C | 31
CCCCCCCCCCCCC/C=C/[C@@H](O)[C@H](COC(=O)Nc1ccccn1)NC(=O)C(C)(C)C | 7.9
CCCCCCCCCCCCC/C=C/[C@@H](O)[C@H](COC(=O)NCc1ccncc1)NC(=O)OC(C)(C)C | > 100
CCCCCCCCCCCCC/C=C/[C@@H](O)[C@H](COC(=O)NCc1ccncc1)NC(C)=O | > 100
CCCCCCCCCCCCC/C=C/[C@@H](O)[C@H](COC(=O)NCc1ccc(N(C)C)cc1)NC(=O)C(C)(C)C | 8.2
CCCCCCCCCCCCC/C=C/[C@@H](O)[C@H](COC(=O)NCc1ccncc1)NC(=O)C(C)C | 1.8
